Results taken from paper PMC4697833 (Bioorganic & medicinal chemistry, 2015).
Where two headings read alike, the source gives them in different places.

Tests used:
[1] = test system: NCI/ADR-RES (ovarian cancer; adriamycin-resistant); conditions: read-out: IC50 NCI/ADR-RES, previously reported; cited from earlier work
[2] = test system: TEX cells; assay: Methylcellulose clonal growth assay with TEX cells; type: cell-based, human; conditions: 11 d growth on methylcellulose
How it was run: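 TEX cells were suspended in methylcellulose medium with penicillin (100 I.U./mL) and streptomycin (100 µg/mL) at a final 1.2 × 10⁴ cells/mL, i.e. 6,000 cells/well. Test compound, diluted in TEX medium, or DMSO (0.05%, control) was added. Cells were plated as technical triplicates and grown 11 d at 37 °C, 5% CO₂. Two people counted colonies independently at 10X. Values are the mean of 3 biological replicates ± S.D., with unpaired t-tests against DMSO.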

[3] = Measured LogD7.4; type: physicochemical; conditions: pH 7.4
How it was run: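 LogD at pH 7.4 was determined experimentally by liquid-liquid distribution chromatography, run by a contract analytical lab. Each value is the average of two measurements. The assay's measurable range is 1–5 log units.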

[4] = test system: HL-60 (acute promyelocytic leukemia); assay: Alamar blue cytotoxicity assay, HL-60; type: cell-based, human
[5] = test system: CCRF-CEM (acute lymphoblastic leukemia); assay: Alamar blue cytotoxicity assay, CCRF-CEM; type: cell-based, human; conditions: read-out: Growth inhibitory activity (IC50) CCRF-CEM
How it was run: (§1)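 Suspension cells (CCRF-CEM; TEX in IMDM with L-glutamine, 15% FBS, SCF 20 ng/mL, IL-3 2 ng/mL, penicillin/streptomycin) were seeded at 10,000 cells/well 24 h before compound addition. Cultures were kept at 37 °C in humidified 5% CO₂. Viability was read with Alamar blue. IC50 is mean ± S.D. of n ≥ 3 biological replicates.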

[6] = test system: U-87 MG (glioblastoma multiforme); assay: Alamar blue cytotoxicity assay, U-87 MG; type: cell-based, human; conditions: read-out: Growth inhibitory activity (IC50) U-87 MG
[7] = test system: GBM6 (glioblastoma multiforme); assay: Alamar blue cytotoxicity assay, GBM6; type: cell-based, human
[8] = test system: MCF-7 (breast adenocarcinoma); assay: Alamar blue cytotoxicity assay, MCF-7; type: cell-based, human
How it was run: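 MCF-7 cells were grown in MEM with 10% FBS, bovine insulin 0.01 mg/mL, penicillin and streptomycin at 37 °C in 5% CO₂. They were detached with trypsin-EDTA or TrypLE and seeded at 5,000 cells/well 24 h before dosing. Readout was Alamar blue reduction. IC50 is mean ± S.D. from n ≥ 3 biological replicates.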

[9] = test system: DU-145 (prostate cancer); assay: Alamar blue cytotoxicity assay, DU-145; type: cell-based, human
[10] = test system: murine AML cell line B117P; assay: Murine cytotoxicity assay, B117P; type: cell-based; conditions: read-out: Growth inhibitory activity (IC50) B117P
How it was run: (§2)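 Murine AML lines were used: B117P and B140P from BXH-2 mice, which develop leukemia from an endogenous murine leukemia virus, and their counterparts B117H and B140H. Cells per well were 25,000 (B117P), 28,000 (B117H), 36,000 (B140P) and 44,000 (B140H) in 96-well format. IC50 values are mean ± S.D. from biological triplicate.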

[11] = test system: murine AML cell line B117H (cytarabine-resistant); assay: Murine cytotoxicity assay, B117H; type: cell-based; conditions: read-out: Growth inhibitory activity (IC50) B117H
How it was run: as §2

[12] = test system: murine AML cell line B140P; assay: Murine cytotoxicity assay, B140P; type: cell-based; conditions: read-out: Growth inhibitory activity (IC50) B140P
How it was run: as §2

[13] = test system: murine AML cell line B140H (cytarabine-resistant); assay: Murine cytotoxicity assay, B140H; type: cell-based; conditions: read-out: Growth inhibitory activity (IC50) B140H
How it was run: as §2

[14] = test system: TEX cells; assay: Alamar blue cytotoxicity assay, TEX; type: cell-based, human; conditions: read-out: Growth inhibitory activity (IC50) TEX
How it was run: as §1

[15] = test system: total bone marrow cell population; assay: Flow cytometry viability of total bone marrow cells; type: cell-based, human
How it was run: (§3)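 Cells were plated at 1 × 10⁶ cells/mL with test compound (25 µM) or doxorubicin (0.5 µM) for 12 h (final DMSO 0.03%). Staining was CD34/CD38, then Annexin V/7-AAD, with over 5 × 10⁴ events. Viability is the unstained fraction, mean ± S.D. of n ≥ 3; unpaired t-tests.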

[16] = test system: CD34+CD38− TEX cells; assay: Flow cytometry viability of CD34+CD38− TEX cells; type: cell-based; conditions: Homo sapiens, 12 h; for viability at 25 µM: read-out: cell viability of CD34+CD38− TEX cells
How it was run: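 TEX cells at 1 × 10⁶ cells/mL were dosed for 12 h at 37 °C, 20% O₂, 5% CO₂ (final DMSO 0.03% v/v). Test compound was given at 25, 15 or 2.5 µM; the doxorubicin reference at 2.5, 0.5 or 0.05 µM. Cells were stained for CD34/CD38 (10 min, 4 °C), then Annexin V-FITC/7-AAD (10 min, RT, dark). Over 5 × 10⁴ events were collected. Viable cells were double-negative. Values are mean ± S.D. of 3–5 biological replicates; unpaired t-test versus untreated.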

[17] = test system: TEX cells; assay: Intracellular ROS induction; type: cell-based, human; conditions: 30 min
How it was run: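 TEX cells were seeded at 5 × 10⁵ cells/mL and incubated overnight at 37 °C, 5% CO₂. They were then exposed to test compound at 25 or 100 µM, with H₂O₂ 100 µM as positive control. CellROX Green (5 µM final) was added at once, followed by 30 min at 37 °C. Cells were washed twice in FACS buffer and 5 × 10⁴ events recorded. Median fluorescence was normalized to untreated control. Runs were in quadruplicate (H₂O₂ triplicate); mean ± S.D.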

[18] = test system: NCI/ADR-RES (ovarian cancer; adriamycin-resistant); assay: Alamar blue cytotoxicity assay, NCI/ADR-RES; type: cell-based, human; conditions: read-out: Growth inhibitory activity (IC50) NCI/ADR-RES; mean ± S.D.
How it was run: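 Adherent NCI/ADR-RES cells were seeded at 5,000 cells/well 24 h prior to compound treatment and kept at 37 °C, 5% CO₂. Growth was measured by Alamar blue. IC50 values are mean ± S.D. over n ≥ 3 biological replicates.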

[19] = test system: CD34+CD38− BM cells; assay: Flow cytometry viability of CD34+CD38− bone marrow cells; type: cell-based, human; conditions: 0.5 µM, 12 hr
How it was run: as §3

[20] = Homo sapiens, HL-60, read-out: Growth inhibitory activity (IC50) HL-60
[21] = Homo sapiens, GBM6, read-out: Growth inhibitory activity (IC50) GBM6
[22] = Homo sapiens, MCF7, read-out: Growth inhibitory activity (IC50) MCF-7
[23] = Homo sapiens, DU-145, read-out: Growth inhibitory activity (IC50) DU-145
[24] = 15 µM, N.D. = clonal growth not detected
[25] = read-out: Growth inhibitory activity (IC50) HL-60, mean ± S.D.
[26] = read-out: Growth inhibitory activity (IC50) GBM6, mean ± S.D.
[27] = read-out: Growth inhibitory activity (IC50) MCF-7, mean ± S.D.
[28] = read-out: Growth inhibitory activity (IC50) DU-145, mean ± S.D.

Nc1ccn([C@@H]2O[C@H](CO)[C@@H](O)C2(F)F)c(=O)n1 [gemcitabine]
IC50 [1]: > 500 µM

Nc1ccn([C@@H]2O[C@H](CO)[C@@H](O)[C@@H]2O)c(=O)n1 [AraC, cytarabine]
Colonies (mean number ± S.D.) ([2]; 0.1 µM): 2.6 ± 1.0

C=C1C(=O)O[C@@H]2/C=C(\C)CC/C=C(\C)CC[C@@H]12 [CTL, Costunolide]
chromatographic logD [3]: 2.9
IC50 [4, 20]: 13 ± 0.2 µM
IC50 ([5]; Homo sapiens, CCRF-CEM): 2.3 ± 0.2 µM
IC50 ([6]; Homo sapiens, U-87 MG): 9.6 ± 0.8 µM
IC50 [7, 21]: 7 ± 1.8 µM
IC50 [8, 22]: 17.5 ± 3.7 µM
IC50 [9, 23]: 7.7 ± 2.8 µM
IC50 ([10]; Mus musculus): 3.5 ± 0.4 µM
IC50 ([11]; Mus musculus): 4.8 ± 0.7 µM
IC50 ([12]; Mus musculus): 3.6 ± 1.2 µM
IC50 ([13]; Mus musculus): 2.8 ± 0.7 µM
IC50 ([14]; Homo sapiens, 48 h): 4.9 ± 0.4 µM
reduction in total BM viability ([15]; 25 µM, 12 h): 22–26%
viability at 25 µM [16]: 1 to 10%
Colonies (mean number ± S.D.) ([2]; 2.5 µM): 6.9 ± 3.6
Colonies (mean number ± S.D.) [2, 24]: 5.6 ± 4.7
induction of intracellular ROS (MFI normalized to untreated control) ([17]; 100 µM): 2.2 fold

C=C1C(=O)O[C@H]2[C@H]1CCC(C)=C1CC[C@@](C)(O)[C@@H]12 [Compound 1, Micheliolide]
chromatographic logD [3]: 2.18
IC50 [4, 20]: 9.2 ± 2.2 µM
IC50 ([5]; Homo sapiens, CCRF-CEM): 2.7 ± 1.1 µM
IC50 ([6]; Homo sapiens, U-87 MG): 17.8 ± 5 µM
IC50 [7, 21]: 8.5 ± 0.7 µM
IC50 [8, 22]: 9.6 ± 1 µM
IC50 [9, 23]: 14.8 ± 4 µM
IC50 ([10]; Mus musculus): 6.4 ± 1 µM
IC50 ([11]; Mus musculus): 8.8 ± 1.7 µM
IC50 ([12]; Mus musculus): 10 ± 0.4 µM
IC50 ([13]; Mus musculus): 9.3 ± 1.5 µM
IC50 ([14]; Homo sapiens, 48 h): 2.7 ± 0.4 µM
reduction in total BM viability ([15]; 25 µM, 12 h): 22–26%
viability at 25 µM [16]: 1 to 10%
Colonies (mean number ± S.D.) ([2]; 2.5 µM): 4.2 ± 2.5
induction of intracellular ROS (MFI normalized to untreated control) ([17]; 25 µM): 1.7 fold
induction of intracellular ROS (MFI normalized to untreated control) ([17]; 100 µM): 2.9 fold

OO [hydrogen peroxide]
induction of intracellular ROS (MFI normalized to untreated control) ([17]; 100 µM): 3.1 fold

C=C1C(=O)O[C@@H]2[C@H]3O[C@]3(C)CC/C=C(\CO)CC[C@@H]12 [MelB, Melampomagnolide B]
IC50 [4, 25]: 7.5 ± 3 µM
IC50 ([5]; mean ± S.D.): 5.5 ± 1.2 µM
IC50 ([6]; mean ± S.D.): 16.3 ± 6.8 µM
IC50 [7, 26]: 4.5 ± 1.9 µM
IC50 [8, 27]: 9.5 ± 1.9 µM
IC50 [9, 28]: 14.3 ± 5.9 µM
IC50 [18]: 15 ± 4.9 µM
IC50 ([10]; mean ± S.D.): 2.1 ± 0.8 µM
IC50 ([11]; mean ± S.D.): 2.5 ± 1 µM
IC50 ([12]; mean ± S.D.): 2.9 ± 1 µM
IC50 ([13]; mean ± S.D.): 2.2 ± 0.7 µM
IC50 ([14]; 48 hr treatment, mean ± S.D.): 6.8 ± 2.3 µM
reduction in total BM viability ([15]; 25 µM, 12 h): 22–26%
Colonies (mean number ± S.D.) ([2]; 2.5 µM): 5.3 ± 1.6
Colonies (mean number ± S.D.) [2, 24]: 0.1 ± 0.3
induction of intracellular ROS (MFI normalized to untreated control) ([17]; 25 µM): No observable induction of ROS
induction of intracellular ROS (MFI normalized to untreated control) ([17]; 100 µM): No observable induction of ROS

COc1cccc2c1C(=O)c1c(O)c3c(c(O)c1C2=O)C[C@@](O)(C(=O)CO)C[C@@H]3O[C@H]1C[C@H](N)[C@H](O)[C@H](C)O1 [DOX, Doxorubicin]
reduction in total BM viability ([15]; 0.5 µM, 12 hr): 56%
reduction in the primitive CD34+CD38− BM population viability [19]: 85%
viability at 0.5 µM ([16]; read-out: viability of CD34+CD38− TEX cells): 6%
Colonies (mean number ± S.D.) ([2]; 0.1 µM): 0.7 ± 1.3
IC50 [1]: > 500 µM

C=C1C(=O)OC2C1CCC(C)=CCCC1(C)OC21 (stereo not drawn) [Compound 2, cis-PTL]
LogD7.4 ([3]; average of two measurements): 2.00
IC50 [4, 25]: 8 ± 1.1 µM
IC50 ([5]; mean ± S.D.): 2.2 ± 1 µM
IC50 ([6]; mean ± S.D.): 9.1 ± 4.4 µM
IC50 [7, 26]: 3.3 ± 0.8 µM
IC50 [8, 27]: 7.5 ± 0.8 µM
IC50 [9, 28]: 6 ± 4.2 µM
IC50 [18]: 9.4 ± 2.1 µM
